What was measured:
[1] = Plasma level data at a dose of 36 mg/kg, iv after 1 hr; type: ADME, organism-based; design: dose 36 mg/kg, route intravenous; details: read-out: Plasma level
Outline: (§1)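 Male Lewis rats get a single iv or oral dose of the sodium salt, suspended in 0.4% (w/v) methyl cellulose. Plasma drug levels are measured by HPLC at the timed points and given as mean ± SD, n = 3.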

[2] = Plasma level data at a dose of 36 mg/kg, po after 4 hr; type: ADME, organism-based; design: dose 36 mg/kg, route oral; details: read-out: Plasma level
Outline: (§2)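 Male Lewis rats given a single po dose of the sodium salt suspended in 0.4% (w/v) methyl cellulose. Plasma drug levels measured by HPLC at set times up to 12 h; values are mean ± SD, n = 3.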

[3] = Plasma level data at a dose of 36 mg/kg, po after 1 hr; type: ADME, organism-based; design: dose 36 mg/kg, route oral; details: read-out: Plasma level; outline: as §1
[4] = test system: Rattus norvegicus; assay: Compound was tested in vivo for antiinflammatory activity against chronic adjuvant arthritic rat by therapeutic percentage inhibition 1 degree paw after peroral administration of 30 mg/kg of dose; type: functional
[5] = test system: Rattus norvegicus; assay: Compound was tested in vivo for antiinflammatory activity against chronic adjuvant arthritic rat by therapeutic percentage inhibition 2 degree paw after peroral administration of 10 mg/kg of dose; type: functional; details: route oral
[6] = test system: Rattus norvegicus; assay: Compound was tested for intestinal Ulcerogenic effect in rats, activity expressed as ulcer incidence at a dose of 300 mg/kg; type: functional
Outline: (§3)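 Normal fed rats were gavaged once daily for three consecutive days at 10–300 mg/kg and killed 24 h after the last dose. Intestines were examined for ulcers, recording incidence per group of 8 and a lesion score (±SE).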

[7] = Plasma level data at a dose of 36 mg/kg, iv after 0.25 hr; type: ADME, organism-based; design: dose 36 mg/kg, route intravenous; details: read-out: Plasma level; outline: as §1
[8] = organism: Rattus norvegicus; assay: Delayed Type hypersensitivity (DTH) is measured by increase in ear thickness 24 hours after antigen injection into pinna (10E-3); type: functional
[9] = Plasma level data at a dose of 36 mg/kg, po after 2 hr; type: ADME, organism-based; design: dose 36 mg/kg, route oral; details: read-out: Plasma level; outline: as §2
[10] = test system: Rattus norvegicus; assay: C(compound) was tested for intestinal Ulcerogenic effect in rats at a dose of 30 mg/kg; type: functional; outline: as §3
[11] = Plasma level data at a dose of 36 mg/kg, iv after 0.5 hr; type: ADME, organism-based; design: dose 36 mg/kg, route intravenous; details: read-out: Plasma level; outline: as §1
[12] = Plasma level data at a dose of 36 mg/kg, po after 12 hr; type: ADME, organism-based; design: dose 36 mg/kg, route oral; details: read-out: Plasma level; outline: as §2
[13] = test system: Rattus norvegicus; assay: Compound was tested in vivo for antiinflammatory activity against chronic adjuvant arthritic rat by therapeutic percentage inhibition 1 degree paw after peroral administration of 10 mg/kg of dose; type: functional; details: route oral
[14] = Plasma level data at a dose of 36 mg/kg, iv after 2 hr; type: ADME, organism-based; design: dose 36 mg/kg, route intravenous; details: read-out: Plasma level; outline: as §1
[15] = Plasma level data at a dose of 36 mg/kg, po after 6 hr; type: ADME, organism-based; design: dose 36 mg/kg, route oral; details: read-out: Plasma level; outline: as §2
[16] = test system: Rattus norvegicus; assay: Compound was tested in vivo for antiinflammatory activity against chronic adjuvant arthritic rat by therapeutic percentage inhibition 1 degree paw after peroral administration of 3.3 mg/kg of dose; type: functional; details: route oral
[17] = test system: Rattus norvegicus; assay: Compound was tested in vivo for antiinflammatory activity against chronic adjuvant arthritic rat by therapeutic percentage inhibition 2 degree paw after peroral administration of 3.3 mg/kg of dose; type: functional; details: route oral
[18] = test system: Rattus norvegicus; assay: compound was tested for antiinflammatory activity against collagen II arthritis in rats, activity% inhibition in injected paw edema; type: functional
Outline: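 Arthritis induced in rats by injection of bovine articular cartilage type II collagen (dissolved in 0.01 M AcOH, dialysed against saline) mixed 1:1 with incomplete Freund's adjuvant. Paw inflammation checked weekly for 7 weeks. Inhibition = [Δpaw vol(collagen) − Δpaw vol(collagen + drug)]/[Δpaw vol(collagen) − Δpaw vol(ICFA control)] × 100. Bone damage scored by lateral-projection radiography; p ≤ 0.05 by Student's t-test.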

[19] = Plasma level data at a dose of 20 mg/kg, po after 12 hr; type: ADME, organism-based; design: dose 20 mg/kg, route oral; details: read-out: Plasma level; outline: as §1
[20] = Plasma level data at a dose of 20mg/kg, po after 2 hr; type: ADME, organism-based; details: read-out: Plasma level; outline: as §1
[21] = test system: Rattus norvegicus; assay: Compound was tested in vivo for antiinflammatory activity against chronic adjuvant arthritic rat by therapeutic inhibition 1 degree paw after peroral administration of 3 mg/kg of dose; type: functional; details: route oral
[22] = Plasma level data at a dose of 20 mg/kg, po after 4 hr; type: ADME, organism-based; design: dose 20 mg/kg, route oral; details: read-out: Plasma level; outline: as §1
[23] = Plasma level data at a dose of 20 mg/kg, po after 0.25 hr; type: ADME, organism-based; design: dose 20 mg/kg, route oral; details: read-out: Plasma level; outline: as §1
[24] = Plasma level data at a dose of 20mg/kg, po after 6 hr; type: ADME, organism-based; details: read-out: Plasma level; outline: as §1
[25] = Plasma level data at a dose of 20 mg/kg, iv after 1 hr; type: ADME, organism-based; design: dose 20 mg/kg, route intravenous; details: read-out: Plasma level; outline: as §1
[26] = Plasma level data at a dose of 20mg/kg, po after 0.5 hr; type: ADME, organism-based; details: read-out: Plasma level; outline: as §1
[27] = Plasma level data at a dose of 20 mg/kg, iv after 12 hr; type: ADME, organism-based; design: dose 20 mg/kg, route intravenous; details: read-out: Plasma level; outline: as §1
[28] = Plasma level data at a dose of 20 mg/kg, iv after 0.5 hr; type: ADME, organism-based; design: dose 20 mg/kg, route intravenous; details: read-out: Plasma level; outline: as §1
[29] = Plasma level data at a dose of 20 mg/kg, iv after 6 hr; type: ADME, organism-based; design: dose 20 mg/kg, route intravenous; details: read-out: Plasma level; outline: as §1
[30] = Plasma level data at a dose of 20 mg/kg, iv after 0.25 hr; type: ADME, organism-based; design: dose 20 mg/kg, route intravenous; details: read-out: Plasma level; outline: as §1
[31] = test system: Rattus norvegicus; assay: Compound was tested in vivo for antiinflammatory activity against chronic adjuvant arthritic rat by therapeutic inhibition 1 degree paw after peroral administration of 1 mg/kg of dose; type: functional; details: route oral
[32] = test system: Rattus norvegicus; assay: Compound was tested for intestinal ulcerogenic effect in rats, activity expressed as lesion score at a dose of 10 mg/kg; type: functional; outline: as §3
[33] = test system: Rattus norvegicus; assay: Compound was tested for intestinal ulcerogenic effect in rats, activity expressed as lesion score at a dose of 30 mg/kg; type: functional; outline: as §3
[34] = test system: Rattus norvegicus; assay: Compound was tested for gastric ulcerogenic effect in rats, activity expressed as lesion length at a dose of 10 mg/kg
[35] = test system: Rattus norvegicus; assay: Compound was tested for intestinal ulcerogenic effect in rats at a dose of 300 mg/kg; type: functional; outline: as §3
[36] = test system: Rattus norvegicus; assay: Compound was tested for intestinal ulcerogenic effect in rats, activity expressed as ulcer incidence at a dose of 10 mg/kg; type: functional; outline: as §3
[37] = test system: Rattus norvegicus; assay: Compound was tested in vivo for antiinflammatory activity against chronic adjuvant arthritic rat by therapeutic inhibition 1 degree paw after peroral administration of 18 mg/kg of dose; type: functional; details: route oral
[38] = test system: Rattus norvegicus; assay: Compound was tested for intestinal ulcerogenic effect in rats, activity expressed as lesion score at a dose of 300 mg/kg; type: functional; outline: as §3
[39] = test system: Rattus norvegicus; assay: Compound was tested for gastric ulcerogenic effect in rats, activity expressed as lesion length at a dose of 30 mg/kg
[40] = test system: Rattus norvegicus; assay: Compound was tested for intestinal ulcerogenic effect in rats, activity expressed as ulcer incidence at a dose of 100 mg/kg; type: functional; outline: as §3
[41] = test system: Rattus norvegicus; assay: Compound was tested for intestinal ulcerogenic effect in rats, activity expressed as ulcer incidence at a dose of 300 mg/kg; type: functional; outline: as §3
[42] = test system: Rattus norvegicus; assay: Compound was tested for gastric ulcerogenic effect in rats, activity expressed as lesion length at a dose of 100 mg/kg
[43] = test system: Rattus norvegicus; assay: Compound was tested for gastric ulcerogenic effect in rats, activity expressed as lesion length at a dose of 300 mg/kg
[44] = test system: Rattus norvegicus; assay: Compound was tested for intestinal ulcerogenic effect in rats, activity expressed as ulcer incidence at a dose of 30 mg/kg; type: functional; outline: as §3
[45] = test system: Rattus norvegicus; assay: Compound was tested for intestinal ulcerogenic effect in rats, activity expressed as lesion score at a dose of 100 mg/kg; type: functional; outline: as §3

## CCCc1c(O)n(Cc2ccc(F)cc2)c2nc3c(c(=O)n(C)c(=O)n3C)n2c1=O
[1]
  concentration at 1 h: 107000 ng/mL
[2]
  concentration at 4 h: 41800 ng/mL
[3]
  concentration at 1 h: 23100 ng/mL
[4]; Rattus norvegicus, po
  inhibition in vivo at 30 mg/kg: 47%
[4]; route oral, 30 mg/kg
  Inhibition: 47%
[5]
  inhibition in vivo at 10 mg/kg: 38%
[6]
  Ulcer incidence: 0 number/group
[7]
  concentration at 0.25 h: 140000 ng/mL
[8]
  DTH: 34.1 10e-3mm
[9]
  concentration at 2 h: 66100 ng/mL
[10]
  Ulcer incidence: 0 number/group
[11]
  concentration at 0.5 h: 107000 ng/mL
[12]
  concentration at 12 h: 35900 ng/mL
[13]
  inhibition in vivo at 10 mg/kg: 27%
[14]
  concentration at 2 h: 128000 ng/mL
[15]
  concentration at 6 h: 21000 ng/mL
[16]
  inhibition in vivo at 3.3 mg/kg: 7%
[17]
  inhibition in vivo at 3.3 mg/kg: 30%

## CC(C)=CCc1c(O)n(Cc2ccccc2)c2nc3c(c(=O)n(C)c(=O)n3C)n2c1=O
[18]
  Inhibition: 0%
[19]
  concentration at 12 h: 26700 ng/mL
[20]
  concentration at 2 h: 21900 ng/mL
[21]
  inhibition in vivo at 3 mg/kg: 22%
[22]
  concentration at 4 h: 39000 ng/mL
[23]
  concentration at 0.25 h: 2400 ng/mL
[24]
  concentration at 6 h: 37000 ng/mL
[25]
  concentration at 1 h: 74700 ng/mL
[26]
  concentration at 0.5 h: 10800 ng/mL
[27]
  concentration at 12 h: 10600 ng/mL
[28]
  concentration at 0.5 h: 78600 ng/mL
[29]
  concentration at 6 h: 35100 ng/mL
[30]
  concentration at 0.25 h: 95100 ng/mL
[31]
  inhibition in vivo at 1 mg/kg: 0%

## CC(C)=CCc1c(O)n(Cc2ccc(F)cc2)c2nc3c(c(=O)n(C)c(=O)n3C)n2c1=O
[32]
  Lesion length: 0 mm rat-1
[33]
  Lesion length: 0 mm rat-1
[34]
  Length: 0 mm rat-1
[35]
  Ulcer incidence: 2 number/group
[36]
  Ulcer incidence: 0 number/group
[37]
  inhibition in vivo at 18 mg/kg: 39%
[38]
  Lesion length: 0.2 mm rat-1
[39]
  Length: 0.1 mm rat-1
[40]
  Ulcer incidence: 0 number/group
[41]
  Ulcer incidence: 2 number/group
[42]
  Length: 0.1 mm rat-1
[43]
  Length: 3 mm rat-1
[44]
  Ulcer incidence: 0 number/group
[45]
  Lesion length: 0 mm rat-1
